Laboratory results from ChEMBL document CHEMBL5705901, “Exploiting selective BCL-2 family inhibitors to dissect cell survival dependencies and define improved strategies for cancer therapy” (Sci Transl Med, 2015).
Active and inactive are the calls of the source. The calls are words filed in the database; no cut-off is given here.

How the values were obtained:
NCI-H358 [1] = experiment: Antitumor activity against human NCI-H358 cells xenografted in po dosed SCID mouse assessed as maximum tumor growth inhibition relative to control; type: functional
NCI-H358 [2] = experiment: Antitumor activity against human NCI-H358 cells xenografted in po dosed SCID mouse assessed as tumor growth delay relative to control; type: functional
Procedure, shortened: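 Tumor volume-based endpoints. TGD = 100(T/C − 1), where T and C are the median times for the treated and control groups to reach 1 cm3. Groups were five mice for NCI-H747 and OVCAR-5 and eight for NCI-H358. Docetaxel was given intravenously and the test agent orally.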

NCI-H358 [3] = experiment: Synergistic antitumor activity against human NCI-H358 cells xenografted in po dosed SCID mouse assessed as maximum tumor growth inhibition in presence of docetaxel relative to control; type: functional
Procedure, shortened: (§1)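 Xenografts dosed with oral inhibitor plus intravenous docetaxel. TGImax = 100(1 − Tv/Cv), from mean treated and control tumor volumes; TGD = 100(T/C − 1), from median times to reach 1 cm3. Group size 5 mice (NCI-H747, A549-FP3, EBC-1, OVCAR-5), 8 (NCI-H358), 10 (NCI-H1650).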

[4] = Toxicity in Sprague-Dawley rat assessed as inhibition of granulopoiesis by measuring reduction in neutrophil count at 7 mg/kg, po administered daily for 5 days measured on day 6 in presence of docetaxel by microscopic analysis relative to control; type: organism-based; conditions: in vivo, 144 h, time 6 day
Procedure, shortened: (§2)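 Male Sprague-Dawley rats, n = 10 per group: docetaxel 5 mg/kg i.v. once, or oral inhibitor daily for 5 days (30, 50 or 7 mg/kg depending on agent), alone or combined with docetaxel, against vehicles. Total neutrophil and platelet counts in blood collected on day 6; Tukey-Kramer test versus vehicle.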

NCI-H747 = experiment: Synergistic antitumor activity against human NCI-H747 cells xenografted in po dosed SCID-bg mouse assessed as tumor growth delay in presence of docetaxel relative to control; type: functional; procedure, shortened: as §1
[5] = Toxicity in Sprague-Dawley rat assessed as inhibition of […] by measuring reduction in circulating platelets at 7 mg/kg, po administered daily for 5 days and measured on day 6 by microscopic analysis; type: organism-based; conditions: in vivo, 144 h, time 6 day; procedure, shortened: as §2
[6] = Toxicity in po dosed SCID-bg mouse assessed as tolerance in presence of docetaxel; type: organism-based; conditions: in vivo
EBC-1 = experiment: Synergistic antitumor activity against human EBC-1 cells xenografted in po dosed SCID-bg mouse assessed as maximum tumor growth inhibition in presence of docetaxel relative to control; type: functional; procedure, shortened: as §1
[7] = Toxicity in po dosed SCID-bg mouse assessed as body weight loss in presence of docetaxel relative to control; type: organism-based; conditions: in vivo
MDA-MB-231 = experiment: Synergistic antitumor activity against LC3 positive human MDA-MB-231 cells xenografted in SCID mouse assessed as maximum tumor growth inhibition at 25 mg/kg, po coadministered with docetaxel once daily for 14 days relative to control; type: functional; conditions: MDA-MB-231, 336 h, time 14 day, read-out: TGI
Procedure, shortened: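 MDA-MB-231 LC3 metastatic breast cancer xenograft, 10 mice per group, with a vehicle control. Dosing: oral agent 25 mg/kg daily for 14 days; docetaxel 7.5 mg/kg iv once; combination gives both regimens. Mean tumor volumes tracked. TGImax = 100(1 − Tv/Cv) from mean treated vs control volumes. TGD = 100(T/C − 1) from median times to reach 1 cm3.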

NCI-H1650 = experiment: Synergistic antitumor activity against human NCI-H1650 cells xenografted in SCID-bg mouse assessed as maximum tumor growth inhibition at 25 mg/kg, po coadministered with docetaxel once daily for 14 days relative to control; type: functional; conditions: NCI-H1650, 336 h, time 14 day, read-out: TGI; procedure, shortened: as §1
MDA-MB-468 = experiment: Induction of apoptosis in human MDA-MB-468 cells assessed as accumulation of cells with sub-G0-G1 DNA content at 1 uM incubated for 48 hrs in presence of docetaxel by flow cytometric analysis; type: functional, cell-based
UAC812 = experiment: Induction of apoptosis in UAC812 (unknown origin) cells assessed as accumulation of cells with sub-G0-G1 DNA content at 1 uM incubated for 48 hrs in presence of docetaxel by flow cytometric analysis; type: functional, cell-based
MX1 = experiment: Induction of apoptosis in human MX1 cells assessed as accumulation of cells with sub-G0-G1 DNA content at 1 uM incubated for 48 hrs in presence of docetaxel by flow cytometric analysis; type: functional, cell-based
[8] = Inhibition of granulocyte colony formation in human bone marrow cells at 0.1 to 20 uM incubated for 14 to 16 days in presence of docetaxel by light microscopic analysis; type: toxicity, cell-based; conditions: bone marrow cell, dose lower 0.1 µM, time lower 14 day, dose upper 20 µM, time upper 16 day
Procedure, shortened: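 Human bone marrow granulocyte colony-forming assay in semisolid medium, increasing inhibitor concentrations ± 5 nM docetaxel; colonies counted by light microscopy after 14 days; triplicate means with SD; combinations compared with docetaxel alone by Student's t test.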

HCC1143 = experiment: Induction of apoptosis in human HCC1143 cells assessed as accumulation of cells with sub-G0-G1 DNA content at 1 uM incubated for 48 hrs in presence of docetaxel by flow cytometric analysis; type: functional, cell-based
T47D = experiment: Induction of apoptosis in human T47D cells assessed as accumulation of cells with sub-G0-G1 DNA content at 1 uM incubated for 48 hrs in presence of docetaxel by flow cytometric analysis; type: functional, cell-based
HCC1500 = experiment: Induction of apoptosis in human HCC1500 cells assessed as accumulation of cells with sub-G0-G1 DNA content at 1 uM incubated for 48 hrs in presence of docetaxel by flow cytometric analysis; type: functional, cell-based
MCF7 = experiment: Induction of apoptosis in human MCF7 cells expressing luciferase assessed as accumulation of cells with sub-G0-G1 DNA content at 1 uM incubated for 48 hrs in presence of docetaxel by flow cytometric analysis; type: functional, cell-based
NCI-H460 = experiment: Synergistic antiproliferative activity against human NCI-H460 cells assessed as reduction in cell viability by measuring bliss sum score incubated for 72 hrs in presence of docetaxel by CellTiter-Glo cell vaibility assay; type: functional
A549 = experiment: Synergistic antiproliferative activity against human A549 cells assessed as reduction in cell viability by measuring bliss sum score incubated for 72 hrs in presence of docetaxel by CellTiter-Glo cell vaibility assay; type: functional
OVCAR-3 = experiment: Synergistic antiproliferative activity against human OVCAR-3 cells assessed as reduction in cell viability by measuring bliss sum score incubated for 72 hrs in presence of docetaxel by CellTiter-Glo cell vaibility assay; type: functional
ZR-75-1 = experiment: Synergistic antiproliferative activity against human ZR-75-1 cells assessed as reduction in cell viability by measuring bliss sum score incubated for 72 hrs in presence of docetaxel by CellTiter-Glo cell vaibility assay; type: functional
HCC1569 = experiment: Synergistic antiproliferative activity against human HCC1569 cells assessed as reduction in cell viability by measuring bliss sum score incubated for 72 hrs in presence of docetaxel by CellTiter-Glo cell vaibility assay; type: functional
OVCAR-8 = experiment: Synergistic antiproliferative activity against human OVCAR-8 cells assessed as reduction in cell viability by measuring bliss sum score incubated for 72 hrs in presence of docetaxel by CellTiter-Glo cell vaibility assay; type: functional
SW1573 = experiment: Synergistic antiproliferative activity against human SW1573 cells assessed as reduction in cell viability by measuring bliss sum score incubated for 72 hrs in presence of docetaxel by CellTiter-Glo cell vaibility assay; type: functional

Cc1c(-c2ccc(N3CCc4cccc(C(=O)Nc5nc6ccccc6s5)c4C3)nc2C(=O)O)cnn1CC12CC3CC(CC(C3)C1)C2
TGI (NCI-H358 [1]): 62% | Activity (NCI-H358 [2]): 80% | TGI (NCI-H358 [3]): 91% | Activity [4]: Toxic | Activity (NCI-H747): 167% | Activity [5]: Toxic | Activity [6]: Non-Toxic | TGI (EBC-1): 88% | Activity [7]: < 9% | inhibition in vivo at 25 mg/kg (MDA-MB-231): 93% | inhibition in vivo at 25 mg/kg (NCI-H1650): 98%

CC1(C)CCC(c2ccc(Cl)cc2)=C(CN2CCN(c3ccc(C(=O)NS(=O)(=O)c4ccc(N[C@H](CCN5CCOCC5)CSc5ccccc5)c(S(=O)(=O)C(F)(F)F)c4)cc3)CC2)C1 [NAVITOCLAX]
Activity (MDA-MB-468): Active | Activity (UAC812): Active | Activity (MX1): Active | Activity [8]: Toxic | Activity (HCC1143): Active | Activity (T47D): Active | Activity (HCC1500): Active | Activity (MCF7): Active

CN(C)CC#Cc1ccc(OCCCc2sc(N3CCc4cccc(C(=O)Nc5nc6ccccc6s5)c4C3)nc2C(=O)O)c(F)c1 [A-1155463]
Activity_index (NCI-H460): 105 | Activity_index (A549): 137 | Activity_index (OVCAR-3): 683 | Activity_index (ZR-75-1): 103 | Activity_index (HCC1569): 185 | Activity_index (OVCAR-8): 159 | Activity_index (SW1573): 461
